Measurements taken from ChEMBL document CHEMBL1157570, “Development of potent and selective inhibitors of ecto-5'-nucleotidase based on an anthraquinone scaffold” (J Med Chem, 2010).
pIC50, pKi: −log10 of the molar value.

Experiments:
[1] = biological target: T1, 5'-nucleotidase (Rattus norvegicus) (UniProt P21588); test: Inhibition of rat ecto-5'-nucleotidase expressed in Sf9 cells at 1 mM by capillary electrophoresis method
T1 sequence (whole entry): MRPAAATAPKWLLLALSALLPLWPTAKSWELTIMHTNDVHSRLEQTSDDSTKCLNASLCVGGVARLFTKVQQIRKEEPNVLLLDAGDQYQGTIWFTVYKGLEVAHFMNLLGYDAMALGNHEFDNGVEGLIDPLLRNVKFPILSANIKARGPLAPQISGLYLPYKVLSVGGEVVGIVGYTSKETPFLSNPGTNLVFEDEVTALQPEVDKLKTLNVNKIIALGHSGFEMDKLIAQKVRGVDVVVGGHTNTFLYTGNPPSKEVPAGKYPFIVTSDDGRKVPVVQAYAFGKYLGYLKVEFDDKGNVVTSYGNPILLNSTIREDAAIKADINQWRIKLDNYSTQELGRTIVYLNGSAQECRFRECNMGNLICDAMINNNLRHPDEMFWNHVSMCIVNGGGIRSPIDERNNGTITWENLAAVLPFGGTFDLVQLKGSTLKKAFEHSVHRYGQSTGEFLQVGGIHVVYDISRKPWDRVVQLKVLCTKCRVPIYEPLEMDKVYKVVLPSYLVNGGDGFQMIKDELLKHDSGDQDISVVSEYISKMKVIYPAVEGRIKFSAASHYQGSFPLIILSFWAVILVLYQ
Method in brief: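 Test agent at 1 mM with 500 μM AMP in 10 mM Hepes pH 7.4, 2 mM MgCl2, 1 mM CaCl2. Incubated 15 min at 37 °C, stopped at 99 °C for 10 min. Adenosine quantified by capillary electrophoresis, UV peak area at 260 nm.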

5'-nucleotidase = biological target: T2, 5'-nucleotidase (Rattus norvegicus, UniProt P21588); test: Inhibition of rat ecto-5'-nucleotidase expressed in Sf9 cells by capillary electrophoresis method
T2 sequence (P21588 whole entry): T1 sequence (whole entry)
Method in brief: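 Rat eN, GST-fused, made in Sf9 cells and purified on GSH-agarose. 500 μM AMP in Hepes pH 7.4 with Mg2+/Ca2+, 37 °C for 15 min. Adenosine measured by capillary electrophoresis at 260 nm. Inhibitor at 6-8 concentrations spanning about 3 log units. […] Three experiments, each in duplicate.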

P2Y purinoceptor 4 = P2Y purinoceptor 4 (Homo sapiens, UniProt P51582); test: Antagonist activity at human P2Y4 receptor expressed in astrocytoma cells assessed as inhibition of intracellular calcium mobilization; format: functional, cell-based
P2Y purinoceptor 4, sequence (P51582 whole entry): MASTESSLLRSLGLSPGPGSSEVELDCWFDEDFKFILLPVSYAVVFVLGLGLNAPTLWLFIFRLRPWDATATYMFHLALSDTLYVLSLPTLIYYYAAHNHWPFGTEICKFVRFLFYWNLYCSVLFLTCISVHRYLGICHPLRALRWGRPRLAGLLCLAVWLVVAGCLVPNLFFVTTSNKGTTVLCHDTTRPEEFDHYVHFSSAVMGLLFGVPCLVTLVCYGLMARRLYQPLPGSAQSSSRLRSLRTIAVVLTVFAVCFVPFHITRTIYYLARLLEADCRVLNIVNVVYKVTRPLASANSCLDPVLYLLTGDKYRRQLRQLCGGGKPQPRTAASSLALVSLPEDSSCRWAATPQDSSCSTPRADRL
Method in brief: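 Astrocytoma cells stably expressing the receptor, loaded with Fura-2 AM. Cells preincubated with test agent for at least 20 min, then challenged with 1 μM UTP (P2Y2), 3 μM UTP (P2Y4) or 3 μM UDP (P2Y6). Ca2+ fluorescence read at ex 320/em 520 nm. Full curves (7-8 concentrations over 3 log units) run when inhibition exceeded 40% at 10 μM. Three experiments, each in triplicate.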

SMILES | inhibition [1] [%] | pKi (5'-nucleotidase) | pIC50 (P2Y purinoceptor 4)
Cc1cccc(Nc2cc(S(=O)(=O)O)c(N)c3c2C(=O)c2ccccc2C3=O)c1 | – | 4.91 | –
Nc1c(S(=O)(=O)O)cc(Nc2cccc3c(S(=O)(=O)O)cccc23)c2c1C(=O)c1ccccc1C2=O | – | 4.93 | –
Nc1c(S(=O)(=O)O)cc(Nc2ccc(Nc3nc(Cl)nc(Nc4cccc(S(=O)(=O)O)c4)n3)c(S(=O)(=O)O)c2)c2c1C(=O)c1ccccc1C2=O [RB 2] | – | 5.51 | 5.01
Nc1c(S(=O)(=O)O)cc(Nc2cccc3cccc(S(=O)(=O)O)c23)c2c1C(=O)c1ccccc1C2=O | – | 5.22 | –
Nc1c(S(=O)(=O)O)cc(Nc2ccc3ccccc3c2)c2c1C(=O)c1ccccc1C2=O | – | 5.83 | –
Cc1cc(C)c(Nc2cc(S(=O)(=O)O)c(N)c3c2C(=O)c2ccccc2C3=O)c(C)c1N | – | 4.44 | –

Continued by rising pKi (5'-nucleotidase), values first:

inhibition [1] [%] | pKi (5'-nucleotidase) | SMILES | pIC50 (P2Y purinoceptor 4)
47 | 4.33 | Nc1ccccc1Nc1cc(S(=O)(=O)O)c(N)c2c1C(=O)c1ccccc1C2=O | –
– | 5.19 | Nc1c(S(=O)(=O)O)cc(Nc2ccccc2C(=O)O)c2c1C(=O)c1ccccc1C2=O | –
– | 5.56 | Cc1ccc2ccccc2c1Nc1cc(S(=O)(=O)O)c(N)c2c1C(=O)c1ccccc1C2=O | –
– | 5.74 | Nc1c(S(=O)(=O)O)cc(Nc2ccccc2O)c2c1C(=O)c1ccccc1C2=O | –
